# LEDGF integ inh – blocks HIV-1 LEDGF/p75-dependent DNA integration; TR-FRET IN-LEDGF/p75 DNA integration, Eu/Cy5; inhibition, % at 3.7 µM; 0.64% of 370,000 active;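 active = inhibition above the screen-wide mean plus 3 SD, cut at about 13% in these data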;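 also: signal is the Cy5 over europium emission ratio at 671 and 618 nm; 0% = plate median of compound wells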
# MBD2 DNA inh – MBD2-methylated oligo binding inhibition | 0.31% of 370,000 active | inhibition, % at 4.4 µM | Q9UBB5 | TR-FRET, MBD2 binding to methylated oligonucleotide; in the data active = inhibition above about 13%
# DDE Tn7 FP inh – DD(E)-Tn7 binding inhibition, primary FP screen; P02675; FP displacement of FITC-Tn7 peptide from fibrin DD(E); 0% = median of compound wells per plate; inhibition, % at 8.3 µM; 0.13% of 370,000 active;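 active = inhibition above the mean of compounds falling within the control limits plus 3 SD of them, cut at about 14% in these data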;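 also: 0% = plate median of compound wells and 100% = 10 µM Aha-Tn7 peptide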
# Target sequence (P02675 whole entry, looked up): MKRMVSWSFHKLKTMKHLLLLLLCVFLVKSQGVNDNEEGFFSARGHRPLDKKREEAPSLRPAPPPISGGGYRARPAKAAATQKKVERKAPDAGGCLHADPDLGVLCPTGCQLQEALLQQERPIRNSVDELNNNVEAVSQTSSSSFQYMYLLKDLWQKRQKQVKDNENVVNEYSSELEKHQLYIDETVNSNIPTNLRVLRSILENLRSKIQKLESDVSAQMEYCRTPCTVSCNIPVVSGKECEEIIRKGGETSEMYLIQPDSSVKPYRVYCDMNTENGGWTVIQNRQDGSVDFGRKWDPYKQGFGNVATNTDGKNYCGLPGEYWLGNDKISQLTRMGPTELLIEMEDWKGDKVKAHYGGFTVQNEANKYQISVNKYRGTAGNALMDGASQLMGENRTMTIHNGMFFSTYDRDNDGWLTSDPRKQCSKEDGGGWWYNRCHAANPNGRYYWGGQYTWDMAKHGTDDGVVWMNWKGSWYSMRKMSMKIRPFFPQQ
#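 Test system – human fibrin DD(E) · Times – 10 min preincubation, 3 h with tracer, room temperature · Detection – fluorescence polarization of the labelled Tn7 tracer · Measure – percent inhibition normalized to high-control wells · Benchmarks – high control wells with 10 µM unlabelled Aha-Tn7 peptide (full inhibition) · Repeats – singlicate testing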
# Tn6 DDE FP – inhibitors of Tn6 peptide binding to human fibrin DD(E); P02675; Fibrin DD(E) TRITC-Tn6 fluorescence polarization displacement; inhibition, % at 8.3 µM; 0.21% of 370,000 active;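 active = inhibition above a per-campaign cutoff: mean of compounds within control limits plus 3 SD, cut at about 15% in these data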;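 also: 0% = median of all compound wells on the plate and 100% = blocking peptide control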
# UHRF1 MBD2 ctr – blocks human UHRF1 binding to methylated DNA; Q96T88; UHRF1 binding to methylated oligo, TR-FRET; inhibition, % at 4.4 µM; 0.75% of 370,000 active; in the data active = inhibition above about 21%;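 also: UHRF1 SRA domain binding a hemimethylated CpG hairpin DNA probe; 0% = median of test compound wells and 100% = reference inhibitor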
# TDP2 inh – TDP2 (human) inhibition, absorbance primary screen; O95551; recombinant TDP2, T5PNP hydrolysis, p-nitrophenol absorbance 415 nm; inhibition, % at 12.8 µM; 0.34% of 370,000 active; AID 720702;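 active = inhibition above the mean of all tested compounds plus 3 SD, set per campaign, cut at about 25% in these data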;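 also: 0% = DMSO with enzyme and 100% = buffer with substrate but no TDP2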
#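 System: recombinant human TDP2 / Amount: 120 nM TDP2 per well / Also added: 5 mM T5PNP chromogenic substrate / Doses: 12.8 µM single point, 1% DMSO / Incubation: 2 h at 37 °C / Detection: p-Nitrophenol epi absorbance / Evaluation: % inhibition relative to enzyme-containing and enzyme-free wells / Repeats: singlicate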
# Tn7 DDE conf – DD(E)-Tn7 binding inhibition, FP confirmation; FP displacement of TRITC-Tn7 peptide from DD(E); 0% set at plate's compound-well median; AID 720628; shares compounds with DDE Tn7 FP inh; inhibition, % at 8.3 µM; 5% of 460 active;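 active = inhibition above the campaign cutoff, the mean of compounds within control limits plus 3 SD, cut at about 14% in these data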;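 also: 100% = median FP of high control wells holding Aha-Tn7 inhibitor peptide; displacers lower polarization since freed probe rises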
# Tn7 DDE ctr – counter-screen hit for Tn7 peptide-fibrin DD(E) binding disruption; shares compounds with DDE Tn7 FP inh; TRITC-Tn7 probe displacement, fluorescence polarization; inhibition, % at 8.3 µM; 3% of 460 active; AID 720633;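 active = inhibition above the cutoff, the mean of compounds lying between the control bounds plus 3 SD of those compounds, cut at about 17% in these data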;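 also: 0% = median of compound sample wells and 100% = excess unlabeled Aha-Tn7 peptide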
# * marks the source's active call; other numbers are inactive results; · = not tested or not shown. A selection: hits, their analogues and other compounds. The true share with any hit is near 1.9%.
SMILES,LEDGF integ inh,MBD2 DNA inh,DDE Tn7 FP inh,Tn6 DDE FP,UHRF1 MBD2 ctr,TDP2 inh,Tn7 DDE conf,Tn7 DDE ctr
CC1=NC(C(F)(F)F)(C(F)(F)F)C2=C(CC(C)(C)CC2=O)N1Cc1ccco1,1.6,-5.8,13.9*,-8.5,-1.8,4.1,5.5,2.9
CCCCn1nnnc1C1c2ccccc2OCC(=O)N1Cc1ccc2c(c1)OCO2 (centres undefined),2.4,1.8,7.7,-3.8,-1.9,-1.1,·,·
C[C@@]12CCC=C[C@H]1[C@H](c1ccc(/C=C/c3ccccc3)cc1F)N(Cc1ccccc1)C2=O,-0.7,-0.8,15.9*,10.5,-3.0,4.6,7.5,2.7
N#C/C(=C/c1cccn1-c1cccc(C(=O)O)c1)c1ccc(Cl)cc1,-0.1,-1.8,-6.4,-5.2,2.9,0.3,·,·
CCOc1cc(/C=C2\CCCc3c2nc2ccccc2c3C(=O)O)ccc1OC,-1.3,-13.2,64.4*,-0.6,-6.6,0.8,31.4*,-1.6
C=CC[C@@H](CC(=O)N(CCO)Cc1ccccc1)C(=O)N[C@H](COC(=O)[C@@H](CC=C)Cc1ccc(F)cc1)Cc1ccccc1,-2.6,-3.3,16.2*,3.2,0.4,-3.4,-0.6,-3.6
COC(=O)C(C(C)C)N(Cc1cc(OC)cc(OC)c1)S(=O)(=O)CCl (centres undefined),2.1,1.7,14.7*,0.7,19.3,8.4,-0.3,-3.6
NS(=O)(=O)c1ccc(CCNc2nn3c(-c4ccc(F)c(Cl)c4)cnc3s2)cc1,-1.9,-3.1,14.0*,7.2,-5.0,-3.7,9.1,0.1
Cc1cc(C)cc(C(=O)OCCCN(C)C2CN(Cc3cn(Cc4cccc(F)c4)nn3)S(=O)(=O)C2)c1 (centres undefined),3.9,-2.6,-2.3,-2.0,2.2,-11.8,·,·
Nc1nc(N2C(=O)C3CC=CCC3C2=O)nn1-c1ccccc1 (centres undefined),1.1,-2.0,16.3*,-5.2,0.3,8.5,-2.4,-2.8
O=C(NCCC(=O)N1CCN(c2ccccn2)CC1)c1ccc([N+](=O)[O-])cc1,-3.9,2.8,15.2*,1.1,1.1,2.9,-3.8,-16.6
S=C(SCc1c(Cl)cccc1Cl)N1CCSCC1,-4.8,7.0,1.6,-7.8,4.0,-5.3,·,·
Nc1[nH]c(C(=O)c2ccc(Br)cc2)c(-c2c(F)cccc2F)c1C(=O)NCCc1c[nH]c2ccccc12,0.0,0.6,7.2,11.2,-0.5,6.2,·,·
Nc1nc(-n2cnnc2)nn1-c1ccccc1,0.6,0.8,4.8,1.7,-1.6,-0.1,·,·
Cc1ccc2nc(-c3ccccc3)c(Cc3ccccc3C(F)(F)F)n2c1,5.2,4.9,15.6*,6.3,1.5,-1.9,1.3,-1.9
CC(C)C(=O)N[C@@H]1c2ccccc2CC[C@@H]1OCc1ccccc1,-2.1,7.2,14.3*,5.3,10.6,11.4,-0.5,-4.0
Cc1c(O)nc2ccccn2c1=O,-0.9,-1.9,13.8*,13.0,-2.2,-1.8,1.3,-2.6
COC(=O)[C@]12C[C@H](CC(=O)NCCC(C)C)C(=O)N(CCC3=CCCCC3)C1=C[C@H](COCc1ccccc1)O[C@@H]2C,-1.0,3.9,4.0,-3.7,-0.8,4.7,·,·
CN(C)S(=O)(=O)N1CCC(Oc2ccc(C(=O)N3C[C@@H]4CCC[C@H]3C4)cc2)CC1,-0.5,1.7,14.1*,9.5,2.2,-0.4,3.8,-2.8
O=S(=O)(c1cc(C(F)(F)F)ccc1Cl)N1CCN(c2ccccn2)CC1,-0.7,0.1,0.1,0.1,0.3,6.8,·,·
C[C@@H]1Cc2cc(O)c(O)c(O)c2C(=O)O1,-4.2,-2.0,3.0,-3.6,-1.6,4.8,·,·
CC[C@H]1OC(=O)[C@H](C)[C@@H](O[C@H]2C[C@@](C)(OC)[C@@H](O)[C@H](C)O2)C(C)[C@@H](O[C@@H]2O[C@H](C)C[C@H](N(C)C)[C@H]2O)[C@](C)(O)C[C@@H](C)CN(C)[C@H](C)[C@@H](O)[C@]1(C)O (some centres undefined),-4.2,3.5,14.3*,9.4,2.0,-1.2,5.0,5.4
COC(=O)C1CSC(C(=O)OC)N1C(=O)Nc1ccc(Cl)c(Cl)c1 (centres undefined),1.6,1.6,15.0*,3.5,0.7,6.0,1.2,-1.8
Cn1c(=O)c(Nc2ccc(O)cc2)c2c3c(cccc31)C(=O)c1ccccc1-2,7.9,-1.3,15.5*,3.3,-13.5,6.8,9.4,4.6
CCOC(=O)c1c(C)[nH]c(O)c1C=Nc1ccc(C(F)(F)F)cc1,3.7,3.0,6.6,-2.4,2.6,9.0,·,·
SMILES,LEDGF integ inh,MBD2 DNA inh,DDE Tn7 FP inh,Tn6 DDE FP,UHRF1 MBD2 ctr,TDP2 inh,Tn7 DDE conf,Tn7 DDE ctr
Nc1cc(N2CCCCC2)c([N+](=O)[O-])cc1Cl,-1.5,-0.6,13.9*,-10.1,-3.1,8.3,-4.6,-10.6
CCCn1c(N)c(N(CCOC)C(=O)c2cc(-c3ccco3)nc3ccccc23)c(=O)[nH]c1=O,12.7,-2.2,-1.8,0.2,2.0,-7.2,·,·
CCCCNC(=S)N(C)/N=C/c1ccccc1C(=O)O,3.0,-1.0,14.4*,0.4,-2.8,7.2,-8.6,-7.0
O=S(=O)(c1ccccc1)c1nc(-c2ccccc2Cl)oc1NCCN1CCOCC1,3.4,-1.8,-5.3,2.2,0.6,5.9,·,·
CCOC(=O)N1CCN(C(=O)C[C@H]2C[C@@]3(C(=O)OC)C(=C[C@H](COCc4ccccc4)O[C@@H]3C)N(Cc3ccco3)C2=O)CC1,7.5,-3.3,-1.1,3.1,0.7,-7.2,·,·
CCCNC(=O)C1(C)CCCN(C(=O)c2cccnc2Oc2ccccc2)C1 (centres undefined),-1.2,5.1,14.1*,6.2,2.8,-1.1,4.2,6.3
COC(=O)[C@]12C[C@H](CC(=O)NCCC(C)C)C(=O)N(Cc3ccc(Cl)cc3Cl)C1=C[C@H](C(C)C)O[C@@H]2C1CC1,2.0,-1.9,-6.2,8.5,3.2,3.2,·,·
COc1cccc(/C=N\NC(=O)c2ccc(Cn3cc(Br)c([N+](=O)[O-])n3)o2)c1O,-3.0,-6.0,14.3*,-13.2,-2.7,0.4,-2.5,-10.1
CC(C)c1nc(C#N)c(NN)o1,-1.7,-6.5,13.8*,-3.1,-3.3,-4.1,-6.7,-9.2
COC(=O)[C@]12C[C@H](CC(=O)N3CCSCC3)C(=O)N(Cc3cccc4ccccc34)C1=C[C@H](C(C)(C)C)O[C@@H]2C,-0.7,1.8,-4.3,1.6,4.7,-3.0,·,·
CC1(C)CC(=O)C2=C(C1)N(Cc1ccco1)C(=O)C2(NC(=O)C1CCCCC1)C(F)(F)F (centres undefined),-3.1,-0.1,14.0*,-1.7,0.2,-1.4,1.5,5.1
COC(=O)C[C@H]1CC[C@@H]2[C@H](COc3ccc(NC(=O)c4cnccn4)cc3C(=O)N2C)O1,1.0,5.7,-1.5,-3.9,-1.7,-10.5,·,·

# Bioassay records (PubChem)
